Experimental data reported in ChEMBL document CHEMBL1123311, “Synthesis and antitumor and antiviral properties of 5-halo- and 5-(trifluoromethyl)-2'-deoxyuridine 3',5'-cyclic monophosphates and neutral triesters” (1986).
Values after ≈ are worked out from the molar mass of the structure shown.

Each molecule was assayed on Human alphaherpesvirus 2 (assay: Evaluation of antiviral activity against Herpes simplex virus type 2 (HSV-2) strain 196.). Conditions: not given.
Assay type: functional
In short: (§1)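 Virus-induced cytopathogenicity scored in primary rabbit kidney cell cultures. Value is the minimum concentration reducing cytopathogenicity by 50%. Cytotoxicity on uninfected cells was read as the minimal concentration causing a microscopically detectable change in normal cell morphology, tested up to 400 μg/mL.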
In the case of `N.O=c1[nH]c(=O)n([C@H]2C[C@@H]3O[PH](O)(O)OC[C@H]3O2)cc1I`, the MIC50 is reported as 20 µg/mL. For `O=c1[nH]c(=O)n([C@H]2C[C@H](O)[C@@H](CO)O2)cc1Cl` [CHLORODEOXYURIDINE], the MIC50 was 2 µg/mL (≈ 7.61 µM). `O=c1[nH]c(=O)n([C@H]2C[C@H](O)[C@@H](COP(=O)(O)O)O2)cc1C(F)(F)F` gave an MIC50 of 0.7 µg/mL (≈ 1.86 µM). With `O=c1[nH]c(=O)n([C@H]2C[C@H](O)[C@@H](CO)O2)cc1Br` [BROXURIDINE] the MIC50 was 0.2 µg/mL (≈ 0.651 µM).

These molecules were tested on Human alphaherpesvirus 2 (assay: Evaluation of antiviral activity against Herpes simplex virus type 2 (HSV-2) strain G). Conditions: not given.
Assay type: functional
In short: as §1
With `N.O=c1[nH]c(=O)n([C@H]2C[C@@H]3O[PH](O)(O)OC[C@H]3O2)cc1I` the MIC50 was 10 µg/mL. With `O=c1[nH]c(=O)n([C@H]2C[C@H](O)[C@@H](CO)O2)cc1Cl` [CHLORODEOXYURIDINE] the MIC50 was 1 µg/mL (≈ 3.81 µM). In the case of `O=c1[nH]c(=O)n([C@H]2C[C@H](O)[C@@H](COP(=O)(O)O)O2)cc1C(F)(F)F`, the MIC50 is reported as 0.7 µg/mL (≈ 1.86 µM). For `O=c1[nH]c(=O)n([C@H]2C[C@H](O)[C@@H](CO)O2)cc1Br` [BROXURIDINE], the MIC50 was 0.2 µg/mL (≈ 0.651 µM).

What follows are molecules tested on Human alphaherpesvirus 2 (assay: Evaluation of antiviral activity against Herpes simplex virus type 2 (HSV-2) strain Lyons). Conditions: not given.
Assay type: functional
In short: as §1
In the case of `N.O=c1[nH]c(=O)n([C@H]2C[C@@H]3O[PH](O)(O)OC[C@H]3O2)cc1I`, the MIC50 is reported as 7 µg/mL. In the case of `O=c1[nH]c(=O)n([C@H]2C[C@H](O)[C@@H](CO)O2)cc1Cl` [CHLORODEOXYURIDINE], the MIC50 is reported as 2 µg/mL (≈ 7.61 µM). `O=c1[nH]c(=O)n([C@H]2C[C@H](O)[C@@H](COP(=O)(O)O)O2)cc1C(F)(F)F` was tested, and the MIC50 was 0.6 µg/mL (≈ 1.59 µM). `O=c1[nH]c(=O)n([C@H]2C[C@H](O)[C@@H](CO)O2)cc1Br` [BROXURIDINE] showed an MIC50 of 0.07 µg/mL (≈ 0.228 µM).

What follows are molecules tested on Human alphaherpesvirus 1 (assay: Evaluation of antiviral activity against Herpes simplex virus type 1 (HSV-1) strain F). Conditions: not given.
Assay type: functional
In short: as §1
`N.O=c1[nH]c(=O)n([C@H]2C[C@@H]3O[PH](O)(O)OC[C@H]3O2)cc1I` gave an MIC50 of 2 µg/mL. Work on `O=c1[nH]c(=O)n([C@H]2C[C@H](O)[C@@H](CO)O2)cc1Cl` [CHLORODEOXYURIDINE] yielded an MIC50 of 0.7 µg/mL (≈ 2.67 µM). For `O=c1[nH]c(=O)n([C@H]2C[C@H](O)[C@@H](COP(=O)(O)O)O2)cc1C(F)(F)F`, the MIC50 was 0.7 µg/mL (≈ 1.86 µM). For `O=c1[nH]c(=O)n([C@H]2C[C@H](O)[C@@H](CO)O2)cc1Br` [BROXURIDINE], the MIC50 was 0.2 µg/mL (≈ 0.651 µM).

What follows are molecules tested on Human alphaherpesvirus 1 (assay: Evaluation of antiviral activity against Herpes simplex virus type 1 (HSV-1) strain McIntyre). Conditions: not given.
Assay type: functional
In short: as §1
Work on `N.O=c1[nH]c(=O)n([C@H]2C[C@@H]3O[PH](O)(O)OC[C@H]3O2)cc1I` yielded an MIC50 of 7 µg/mL. Molecule `O=c1[nH]c(=O)n([C@H]2C[C@H](O)[C@@H](CO)O2)cc1Cl` [CHLORODEOXYURIDINE] has an MIC50 of 2 µg/mL (≈ 7.61 µM). Work on `O=c1[nH]c(=O)n([C@H]2C[C@H](O)[C@@H](COP(=O)(O)O)O2)cc1C(F)(F)F` yielded an MIC50 of 0.4 µg/mL (≈ 1.06 µM). `O=c1[nH]c(=O)n([C@H]2C[C@H](O)[C@@H](CO)O2)cc1Br` [BROXURIDINE] showed an MIC50 of 0.2 µg/mL (≈ 0.651 µM).

Each molecule was assayed on L1210 (assay: Evaluation of antitumor activity against mutant murine leukemia L1210 cells). Conditions: Mus musculus, read-out: ID50 (the source's name).
Assay type: functional
In short: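 Proliferation of mutant murine leukemia L1210/BdUrd cells, selected from parental L1210/0 for growth in 260 μg/mL 5-bromo-2'-deoxyuridine. Value is the dose inhibiting proliferation by 50%.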
`N.O=c1[nH]c(=O)n([C@H]2C[C@@H]3O[PH](O)(O)OC[C@H]3O2)cc1I` showed an IC50 greater than 500 µg/mL. Work on `O=c1[nH]c(=O)n([C@H]2C[C@H](O)[C@@H](CO)O2)cc1Cl` [CHLORODEOXYURIDINE] yielded an IC50 of 339 µg/mL (≈ 1290 µM). With `O=c1[nH]c(=O)n([C@H]2C[C@H](O)[C@@H](COP(=O)(O)O)O2)cc1C(F)(F)F` the IC50 was 38 µg/mL (≈ 101 µM). In the case of `O=c1[nH]c(=O)n([C@H]2C[C@H](O)[C@@H](CO)O2)cc1Br` [BROXURIDINE], the IC50 is reported as greater than 1000 µg/mL.

The molecules below were run on L1210 (assay: Evaluation of cytostatic activity by using antitumor assays against murine leukemia L1210 cells). Conditions: Mus musculus, read-out: ID50 (the source's name).
Assay type: functional
`N.O=c1[nH]c(=O)n([C@H]2C[C@@H]3O[PH](O)(O)OC[C@H]3O2)cc1I` was tested, and the IC50 was no less than 500 µg/mL. `O=c1[nH]c(=O)n([C@H]2C[C@H](O)[C@@H](CO)O2)cc1Cl` [CHLORODEOXYURIDINE] gave an IC50 of 21.3 µg/mL (≈ 81.1 µM). For `O=c1[nH]c(=O)n([C@H]2C[C@H](O)[C@@H](COP(=O)(O)O)O2)cc1C(F)(F)F`, the IC50 was 0.017 µg/mL (≈ 0.0452 µM). `O=c1[nH]c(=O)n([C@H]2C[C@H](O)[C@@H](CO)O2)cc1Br` [BROXURIDINE] showed an IC50 of 33.8 µg/mL (≈ 110 µM).

What follows are molecules tested on Vesicular stomatitis virus (assay: Evaluation of antiviral activity against Vesicular stomatitis virus.). Conditions: not given.
Assay type: functional
In short: as §1
With `N.O=c1[nH]c(=O)n([C@H]2C[C@@H]3O[PH](O)(O)OC[C@H]3O2)cc1I` the MIC50 was greater than 400 µg/mL. Work on `O=c1[nH]c(=O)n([C@H]2C[C@H](O)[C@@H](CO)O2)cc1Cl` [CHLORODEOXYURIDINE] yielded an MIC50 greater than 400 µg/mL. Work on `O=c1[nH]c(=O)n([C@H]2C[C@H](O)[C@@H](COP(=O)(O)O)O2)cc1C(F)(F)F` yielded an MIC50 greater than 400 µg/mL. With `O=c1[nH]c(=O)n([C@H]2C[C@H](O)[C@@H](CO)O2)cc1Br` [BROXURIDINE] the MIC50 was greater than 400 µg/mL.

What follows are molecules tested on Vaccinia virus (assay: Evaluation of antiviral activity against Vaccinia virus). Conditions: Orthopoxvirus vaccinia.
Assay type: functional
In short: as §1
Work on `N.O=c1[nH]c(=O)n([C@H]2C[C@@H]3O[PH](O)(O)OC[C@H]3O2)cc1I` yielded an MIC50 of 2 µg/mL. With `O=c1[nH]c(=O)n([C@H]2C[C@H](O)[C@@H](CO)O2)cc1Cl` [CHLORODEOXYURIDINE] the MIC50 was 0.2 µg/mL (≈ 0.761 µM). `O=c1[nH]c(=O)n([C@H]2C[C@H](O)[C@@H](COP(=O)(O)O)O2)cc1C(F)(F)F` gave an MIC50 of 0.2 µg/mL (≈ 0.532 µM). With `O=c1[nH]c(=O)n([C@H]2C[C@H](O)[C@@H](CO)O2)cc1Br` [BROXURIDINE] the MIC50 was 0.07 µg/mL (≈ 0.228 µM).

These molecules were tested on Raji (assay: Evaluation of antitumor activity against thymidine kinase deficient Raji cell line). Conditions: Homo sapiens, read-out: ID50 (the source's name).
Assay type: functional
`N.O=c1[nH]c(=O)n([C@H]2C[C@@H]3O[PH](O)(O)OC[C@H]3O2)cc1I` was tested, and the IC50 was greater than 500 µg/mL. For `O=c1[nH]c(=O)n([C@H]2C[C@H](O)[C@@H](CO)O2)cc1Cl` [CHLORODEOXYURIDINE], the IC50 was greater than 1000 µg/mL. `O=c1[nH]c(=O)n([C@H]2C[C@H](O)[C@@H](COP(=O)(O)O)O2)cc1C(F)(F)F` was tested, and the IC50 was 212 µg/mL (≈ 564 µM). Work on `O=c1[nH]c(=O)n([C@H]2C[C@H](O)[C@@H](CO)O2)cc1Br` [BROXURIDINE] yielded an IC50 greater than 1000 µg/mL.

What follows are molecules tested against Thymidylate synthase (Mus musculus) (UniProt P07607) (assay: Compound was evaluated for the inhibition of L1210 Thymidylate synthase). Conditions: not given.
Sequence of Thymidylate synthase (Mus musculus) (P07607 whole entry, looked up): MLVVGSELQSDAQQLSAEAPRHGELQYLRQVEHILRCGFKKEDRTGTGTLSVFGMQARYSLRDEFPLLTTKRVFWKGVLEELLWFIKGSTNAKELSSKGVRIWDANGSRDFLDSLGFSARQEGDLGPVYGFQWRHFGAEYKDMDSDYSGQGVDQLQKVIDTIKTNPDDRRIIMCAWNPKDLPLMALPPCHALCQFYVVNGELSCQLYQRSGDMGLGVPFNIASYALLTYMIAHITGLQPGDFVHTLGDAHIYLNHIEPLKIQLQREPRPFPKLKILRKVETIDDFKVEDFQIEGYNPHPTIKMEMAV
In short: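 Thymidylate (dTMP) synthetase inhibition measured with a partially purified extract of L1210 cells as the enzyme source.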
With `N.O=c1[nH]c(=O)n([C@H]2C[C@@H]3O[PH](O)(O)OC[C@H]3O2)cc1I` the Ki/Km was greater than 355. `O=c1[nH]c(=O)n([C@H]2C[C@H](O)[C@@H](COP(=O)(O)O)O2)cc1C(F)(F)F` gave a Ki/Km of 0.061.

Species: Homo sapiens
Assay: Evaluation for antitumor activity against human lymphoblast Raji cells
Assay type: functional
Conditions: Homo sapiens, Raji; read-out: ID50 (the source's name)
In the case of `N.O=c1[nH]c(=O)n([C@H]2C[C@@H]3O[PH](O)(O)OC[C@H]3O2)cc1I`, the IC50 is reported as 54 µg/mL. For `O=c1[nH]c(=O)n([C@H]2C[C@H](O)[C@@H](CO)O2)cc1Cl` [CHLORODEOXYURIDINE], the IC50 was 8.54 µg/mL (≈ 32.5 µM). `O=c1[nH]c(=O)n([C@H]2C[C@H](O)[C@@H](COP(=O)(O)O)O2)cc1C(F)(F)F` gave an IC50 of 0.169 µg/mL (≈ 0.449 µM). With `O=c1[nH]c(=O)n([C@H]2C[C@H](O)[C@@H](CO)O2)cc1Br` [BROXURIDINE] the IC50 was 17.5 µg/mL (≈ 57 µM).

Each molecule was assayed on Human alphaherpesvirus 1 (assay: Evaluation of antiviral activity against Herpes simplex virus type 1 (HSV-1) strain KOS.). Conditions: not given.
Assay type: functional
In short: as §1
With `N.O=c1[nH]c(=O)n([C@H]2C[C@@H]3O[PH](O)(O)OC[C@H]3O2)cc1I` the MIC50 was 2 µg/mL. In the case of `O=c1[nH]c(=O)n([C@H]2C[C@H](O)[C@@H](CO)O2)cc1Cl` [CHLORODEOXYURIDINE], the MIC50 is reported as 2 µg/mL (≈ 7.61 µM). For `O=c1[nH]c(=O)n([C@H]2C[C@H](O)[C@@H](COP(=O)(O)O)O2)cc1C(F)(F)F`, the MIC50 was 0.7 µg/mL (≈ 1.86 µM). `O=c1[nH]c(=O)n([C@H]2C[C@H](O)[C@@H](CO)O2)cc1Br` [BROXURIDINE] showed an MIC50 of 0.2 µg/mL (≈ 0.651 µM).
